Test results reported in ChEMBL document CHEMBL1828518, “Arylazolylthioacetanilide. Part 8: Design, synthesis and biological evaluation of novel 2-(2-(2,4-dichlorophenyl)-2H-1,2,4-triazol-3-ylthio)-N-arylacetamides as potent HIV-1 inhibitors” (Eur J Med Chem, 2011).
The source made the active and inactive calls. No cut-off for these calls is given here.

Experiments:
[1] = test system: Human immunodeficiency virus 1; assay: Antiviral activity against HIV-1 3B harboring RT Y181C mutant infected in human MT4 cells assessed as inhibition of virus-induced syncytium formation after 5 days by MTT assay; type: functional, organism-based
Procedure, shortened: (§1)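 Exponentially growing MT-4 cells, pelleted and resuspended at 6 × 10⁵ cells/mL, were infected with virus stock at 100-300 CCID50. Test compounds were added at infection as serial fivefold dilutions, in triplicate wells. After 5 days, viability was read by MTT reduction at 540 and 690 nm using the median OD of three wells.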

[2] = test system: Human immunodeficiency virus 1; assay: Antiviral activity against HIV-1 3B harboring RT Y188L mutant infected in human MT4 cells assessed as inhibition of virus-induced syncytium formation after 5 days by MTT assay; type: functional, organism-based; procedure, shortened: as §1
[3] = test system: Human immunodeficiency virus 1; assay: Antiviral activity against HIV-1 3B harboring RT F227L and V106A mutant infected in human MT4 cells assessed as inhibition of virus-induced syncytium formation after 5 days by MTT assay; type: functional, organism-based; procedure, shortened: as §1
[4] = test system: Human immunodeficiency virus 1; assay: Antiviral activity against HIV-1 3B harboring RT K103N and Y181C mutant infected in human MT4 cells assessed as inhibition of virus-induced syncytium formation after 5 days by MTT assay; type: functional, organism-based; procedure, shortened: as §1
[5] = test system: Human immunodeficiency virus 1; assay: Antiviral activity against HIV-1 3B harboring RT E138K mutant infected in human MT4 cells assessed as inhibition of virus-induced syncytium formation after 5 days by MTT assay; type: functional, organism-based; conditions: Human immunodeficiency virus 1, 3B, MT4, 120 h; procedure, shortened: as §1
[6] = test system: Human immunodeficiency virus 1; assay: Antiviral activity against HIV-1 3B harboring RT K103N mutant infected in human MT4 cells assessed as inhibition of virus-induced syncytium formation after 5 days by MTT assay; type: functional, organism-based; conditions: Human immunodeficiency virus 1, 3B, MT4, 120 h; procedure, shortened: as §1
[7] = test system: Human immunodeficiency virus 1; assay: Antiviral activity against HIV-1 3B harboring RT L100I mutant infected in human MT4 cells assessed as inhibition of virus-induced syncytium formation after 5 days by MTT assay; type: functional, organism-based; conditions: Human immunodeficiency virus 1, 3B, MT4, 120 h; procedure, shortened: as §1
[8] = test system: Human immunodeficiency virus 1; assay: Antiviral activity against HIV-1 3B infected in human MT4 cells assessed as inhibition of virus-induced syncytium formation after 5 days by MTT assay; type: functional, organism-based; conditions: Human immunodeficiency virus 1, 3B, MT4, 120 h
Procedure, shortened: (§2)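 MT-4 cells (exponentially growing, spun 5 min at 1000 rpm, resuspended at 6 × 10⁵ cells/mL) infected with HIV-1 IIIB or HIV-2 ROD at 100–300 CCID50. Compounds added at infection in triplicate wells as serial fivefold dilutions, with untreated infected and mock-infected controls. Viability read by MTT at 540 and 690 nm after 5 days, from the median OD of three wells.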

[9] = test system: Human immunodeficiency virus 2; assay: Antiviral activity against HIV-2 ROD infected in human MT4 cells assessed as inhibition of virus-induced syncytium formation after 5 days by MTT assay; type: functional, organism-based; conditions: Human immunodeficiency virus 2, ISOLATE ROD, MT4, 120 h; procedure, shortened: as §2
[10] = Cytotoxicity against human MT4 cells assessed as cell viability after 5 days by MTT assay; type: cell-based
Procedure, shortened: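 MT-4 cells at 6 × 10⁵ cells/mL, mock-infected with culture medium and run in parallel with the antiviral plates. Test compounds given as serial fivefold dilutions in triplicate wells. After 5 days viability read by MTT reduction to formazan at 540 and 690 nm, using the median OD of three wells.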

[11] = Selectivity index, ratio of CC50 for human MT4 cells to EC50 for HIV-1 3B infected in human MT4 cells; type: toxicity, cell-based; conditions: uninfected and infected with HIV-1 3B, read-out: Ratio CC50/EC50
Procedure, shortened: (§3)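 Selectivity index calculated as CC50 divided by EC50. Both values come from MTT readings taken 5 days after infection, on mock-infected and virus-infected MT-4 cells run in parallel.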

[12] = Selectivity index, ratio of CC50 for human MT4 cells to EC50 for HIV-2 ROD infected in human MT4 cells; type: toxicity, cell-based; conditions: uninfected and infected with HIV-2 ROD, read-out: Ratio CC50/EC50; procedure, shortened: as §3
[13] = test system: Human immunodeficiency virus 1; assay: Ratio of EC50 for HIV-1 3B harboring RT K103N mutant infected in human MT4 cells to EC50 for wild type HIV-1 3B infected in human MT4 cells; type: functional
Procedure, shortened: (§4)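 Fold resistance is the EC50 against the drug-resistant strain divided by the EC50 against wild-type HIV-1 IIIB. Both values come from the same MT-4 assay: 5-day infection, MTT viability read-out, and serial fivefold compound dilutions in triplicate wells.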

[14] = test system: Human immunodeficiency virus 1; assay: Ratio of EC50 for HIV-1 3B harboring RT E138K mutant infected in human MT4 cells to EC50 for wild type HIV-1 3B infected in human MT4 cells; type: functional; procedure, shortened: as §4
[15] = test system: Human immunodeficiency virus 1; assay: Ratio of EC50 for HIV-1 3B harboring RT L100I mutant infected in human MT4 cells to EC50 for wild type HIV-1 3B infected in human MT4 cells; type: functional; procedure, shortened: as §4
[16] = target: Human immunodeficiency virus type 1 reverse transcriptase (Human immunodeficiency virus 1, UniProt Q72547); assay: Inhibition of HIV-1 reverse transcriptase assessed as inhibition of biotin-dUTP incorporation […] by colorimetry
Procedure, shortened: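 Purified recombinant HIV-1 RT with a […] template primer. Read-out is colorimetric detection of biotin-dUTP incorporated into the homopolymer template primer, with nucleotides linked to the microtiter plate.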

Structure (SMILES)	inhibition [1]	inhibition [2]	inhibition [3]	inhibition [4]	EC50 [5] [µM]	EC50 [6] [µM]	EC50 [7] [µM]	EC50 [8] [µM]	EC50 [9] [µM]	CC50 at 120 h [10] [µM]	selectivity ratio [11]	selectivity ratio [12]	Ratio EC50 [13]	Ratio EC50 [14]	Ratio EC50 [15]	IC50 [16] [µM]	EC50 ([4]; Human immunodeficiency virus 1, 3B, MT4, 120 h) [µM]
O=C1Nc2ccc(Cl)cc2[C@@](C#CC2CC2)(C(F)(F)F)O1 [EFAVIRENZ]	inactive	inactive	inactive	inactive	0.0055	0.108	0.054	–	–	–	–	–	–	–	–	–	–
O=C(CSc1ncnn1-c1ccc(Cl)cc1Cl)Nc1ccccc1F	–	–	–	–	–	–	–	> 38.4	> 38.4	38.4	< 1	< 1	–	–	–	–	–
O=C(CSc1ncnn1-c1ccc(Cl)cc1Cl)Nc1ccccc1Cl	inactive	inactive	inactive	inactive	20.9	16.1	21.4	6.21	> 29.1	29.1	5	< 1	2.8	3.6	3.7	–	–
COC(=O)c1ccc(NC(=O)CSc2ncnn2-c2ccc(Cl)cc2Cl)c(Br)c1	inactive	inactive	inactive	inactive	≥ 15.2	7.73	6.95	4.13	> 59.3	59.3	14	< 1	2.2	>=4.3	2	385	–
Cc1ccc(NC(=O)CSc2ncnn2-c2ccc(Cl)cc2Cl)c([N+](=O)[O-])c1	–	–	–	–	–	–	–	> 285	> 285	> 285	–	–	–	–	–	–	–
O=C(CSc1ncnn1-c1ccc(Cl)cc1Cl)Nc1cccnc1Cl	inactive	inactive	inactive	inactive	6.79	10.5	15.4	4.99	> 98.5	98.5	20	< 1	2.8	4.3	4.4	–	–
O=C(CSc1ncnn1-c1ccc(Cl)cc1Cl)Nc1ccc(Cl)cc1Br	–	–	–	–	–	–	–	> 189	> 189	189	< 1	< 1	–	–	–	–	–
CC(C)Nc1cccnc1N1CCN(C(=O)c2cc3cc(NS(C)(=O)=O)ccc3[nH]2)CC1.CS(=O)(=O)O [DELAVIRDINE MESYLATE]	inactive	inactive	inactive	inactive	0.06	1.72	2.23	–	–	–	–	–	52.8	1.9	68.3	–	–
CCOC(=O)c1ccc(NC(=O)CSc2ncnn2-c2ccc(Cl)cc2Cl)c(Br)c1	inactive	inactive	inactive	inactive	> 38.7	9.54	10.8	4.68	> 33.1	33.1	7	< 1	1.6	>6.7	1.9	297	–
O=c1[nH]cnc2c1ncn2[C@H]1CC[C@@H](CO)O1 [DIDANOSINE]	–	–	–	–	–	–	–	8.86	16	> 211	> 24	> 13	–	–	–	–	–
Nc1ccn([C@H]2CC[C@@H](CO)O2)c(=O)n1 [ZALCITABINE]	–	–	–	–	–	–	–	0.75	0.88	> 94	> 127	> 108	–	–	–	–	–
Cc1ccnc2c1NC(=O)c1cccnc1N2C1CC1 [NEVIRAPINE]	inactive	inactive	inactive	inactive	0.18	7.25	1.92	0.19	> 15	> 15	–	–	–	–	–	–	–
Cc1cn([C@H]2C[C@H](N=[N+]=[N-])[C@@H](CO)O2)c(=O)[nH]c1=O [ZIDOVUDINE]	inactive	inactive	inactive	inactive	0.02	0.011	0.0049	0.0076	0.0033	> 88.3	> 11600	> 28300	0.71	1.4	0.32	–	–
NS(=O)(=O)c1ccc(NC(=O)CSc2nnc(Br)n2-c2ccc(C3CC3)c3ccccc23)c(Cl)c1	–	–	–	–	–	–	–	–	–	–	–	–	–	–	–	–	0.23
O=C(CSc1ncnn1-c1ccc(Cl)cc1Cl)Nc1ccccc1Br	inactive	inactive	inactive	inactive	28.2	8.36	25.7	4.85	> 95.1	95.1	20	< 1	1.9	6.6	6	–	–
COC(=O)c1ccc(NC(=O)CSc2ncnn2-c2ccc(Cl)cc2Cl)cc1	–	–	–	–	–	–	–	> 26.3	> 26.3	26.3	< 1	< 1	–	–	–	–	–
CCOC(=O)c1ccc(NC(=O)CSc2ncnn2-c2ccc(Cl)cc2Cl)cc1	–	–	–	–	–	–	–	> 22.8	> 22.8	22.8	< 1	< 1	–	–	–	–	–
Cc1ccccc1NC(=O)CSc1ncnn1-c1ccc(Cl)cc1Cl	–	–	–	–	–	–	–	32.4	> 106	106	3	< 1	–	–	–	–	–
O=C(CSc1ncnn1-c1ccc(Cl)cc1Cl)Nc1ccc(Cl)cc1Cl	–	–	–	–	–	–	–	34.4	> 172	172	5	< 1	–	–	–	–	–
CC(=O)c1ccc(NC(=O)CSc2ncnn2-c2ccc(Cl)cc2Cl)c(Br)c1	–	–	–	–	–	–	–	> 114	> 114	114	< 1	< 1	–	–	–	–	–
Cc1cc(C#N)cc(C)c1Oc1nc(Nc2ccc(C#N)cc2)nc(N)c1Br [ETRAVIRINE]	inactive	inactive	inactive	inactive	0.008	0.00184	0.0046	–	–	–	–	–	0.62	2.6	1.54	–	–
O=C(CSc1ncnn1-c1ccc(Cl)cc1Cl)Nc1ccccc1[N+](=O)[O-]	inactive	inactive	inactive	inactive	9.45	7.42	8.51	2.78	> 187	187	67	< 1	1.8	2.3	2.1	> 471	–
Cc1ccc(NC(=O)CSc2ncnn2-c2ccc(Cl)cc2Cl)c(Br)c1	–	–	–	–	–	–	–	> 184	> 184	> 184	–	–	–	–	–	–	–
